Test results published in ChEMBL document CHEMBL4257536, “Pharmacophore-based tailoring of biphenyl amide derivatives as selective 5-hydroxytryptamine 2B receptor antagonists” (Medchemcomm, 2018).

Columns and labels:
[1] = biological target: T1, 5-hydroxytryptamine receptor 1A (Homo sapiens, UniProt P08908); test: Displacement of [3H]8-OH-DPAT from human 5HT1A receptor expressed in CHO cell membranes after 1.5 hrs by liquid scintillation counting method
T1 sequence (P08908 whole entry): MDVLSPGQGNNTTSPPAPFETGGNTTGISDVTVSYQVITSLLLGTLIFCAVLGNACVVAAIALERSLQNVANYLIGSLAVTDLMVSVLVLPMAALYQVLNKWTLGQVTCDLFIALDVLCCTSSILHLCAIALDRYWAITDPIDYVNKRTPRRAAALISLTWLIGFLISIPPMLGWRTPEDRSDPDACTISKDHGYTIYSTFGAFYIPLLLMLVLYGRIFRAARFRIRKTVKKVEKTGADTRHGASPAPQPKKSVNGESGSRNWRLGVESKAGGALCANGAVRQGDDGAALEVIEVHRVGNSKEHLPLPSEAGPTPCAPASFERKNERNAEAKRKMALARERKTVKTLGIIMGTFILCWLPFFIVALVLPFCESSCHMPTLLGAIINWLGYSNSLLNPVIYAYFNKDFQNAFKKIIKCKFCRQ
In short: (§1)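 Ki determination by radioligand displacement in triplicate. Reference radioligands: [3H]5-HT for 5-HT1E, [3H]8-OH-DPAT for 5-HT1A, [3H]GR127543 for 5-HT1B, [3H]LY278584 for 5-HT3.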

[2] = biological target: 5-hydroxytryptamine receptor 1E (Homo sapiens, UniProt P28566); test: Displacement of [3H]5-HT from human 5HT1E receptor expressed in HEKT cell membranes after 1.5 hrs by liquid scintillation counting method; in short: as §1
Sequence of 5-hydroxytryptamine receptor 1E (P28566 whole entry): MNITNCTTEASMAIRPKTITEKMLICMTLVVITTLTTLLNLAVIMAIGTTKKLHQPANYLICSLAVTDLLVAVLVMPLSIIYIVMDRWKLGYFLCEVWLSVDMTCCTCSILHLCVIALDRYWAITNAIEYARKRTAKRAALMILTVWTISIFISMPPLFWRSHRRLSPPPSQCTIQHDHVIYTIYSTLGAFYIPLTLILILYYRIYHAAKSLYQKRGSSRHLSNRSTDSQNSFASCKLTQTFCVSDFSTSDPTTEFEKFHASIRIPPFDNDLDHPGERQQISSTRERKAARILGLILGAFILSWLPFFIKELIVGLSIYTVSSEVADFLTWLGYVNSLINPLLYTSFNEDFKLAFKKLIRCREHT

[3] = biological target: 5-hydroxytryptamine receptor 2A (Homo sapiens, UniProt P28223); test: Displacement of [3H]ketanserin from human 5HT2A receptor expressed in HEKT cell membranes after 1.5 hrs by liquid scintillation counting method; assay type: cell-based
Sequence of 5-hydroxytryptamine receptor 2A (P28223 whole entry): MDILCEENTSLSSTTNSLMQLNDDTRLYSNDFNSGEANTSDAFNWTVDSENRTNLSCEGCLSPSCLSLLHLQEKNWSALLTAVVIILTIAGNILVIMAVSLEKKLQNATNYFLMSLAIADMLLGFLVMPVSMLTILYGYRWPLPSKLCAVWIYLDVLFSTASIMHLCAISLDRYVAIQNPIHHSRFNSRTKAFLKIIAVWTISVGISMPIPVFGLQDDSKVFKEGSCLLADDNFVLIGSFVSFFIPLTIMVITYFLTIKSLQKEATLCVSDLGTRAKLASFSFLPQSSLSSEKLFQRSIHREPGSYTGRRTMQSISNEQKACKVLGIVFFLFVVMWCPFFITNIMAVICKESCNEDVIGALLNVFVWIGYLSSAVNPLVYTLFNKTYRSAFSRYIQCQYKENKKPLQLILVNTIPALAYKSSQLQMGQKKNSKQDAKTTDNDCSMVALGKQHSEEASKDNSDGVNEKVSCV

[4] = biological target: T2, 5-hydroxytryptamine receptor 2B (Homo sapiens, UniProt P41595); test: Displacement of [3H]LSD from human 5HT2B receptor expressed in HEK cells membranes after 1.5 hrs by liquid scintillation counting method; assay type: cell membranes
T2 sequence (P41595 whole entry): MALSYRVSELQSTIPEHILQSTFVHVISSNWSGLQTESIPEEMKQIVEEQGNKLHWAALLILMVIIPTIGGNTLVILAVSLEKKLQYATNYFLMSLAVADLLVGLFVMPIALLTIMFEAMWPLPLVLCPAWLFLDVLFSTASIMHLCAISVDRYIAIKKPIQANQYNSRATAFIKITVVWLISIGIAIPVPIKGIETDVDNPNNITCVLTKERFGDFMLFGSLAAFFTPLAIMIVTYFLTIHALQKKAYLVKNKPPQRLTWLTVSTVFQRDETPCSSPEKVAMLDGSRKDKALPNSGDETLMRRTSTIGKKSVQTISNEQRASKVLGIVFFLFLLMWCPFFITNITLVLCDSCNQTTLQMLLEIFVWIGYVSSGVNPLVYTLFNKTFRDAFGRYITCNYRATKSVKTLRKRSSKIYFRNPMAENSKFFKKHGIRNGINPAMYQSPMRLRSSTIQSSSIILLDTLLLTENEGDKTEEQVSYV

[5] = biological target: T3, 5-hydroxytryptamine receptor 2C (Homo sapiens, UniProt P28335); test: Displacement of [3H]LSD from human 5HT2C receptor expressed in HEKT cell membranes after 1.5 hrs by liquid scintillation counting method
T3 sequence (P28335 whole entry): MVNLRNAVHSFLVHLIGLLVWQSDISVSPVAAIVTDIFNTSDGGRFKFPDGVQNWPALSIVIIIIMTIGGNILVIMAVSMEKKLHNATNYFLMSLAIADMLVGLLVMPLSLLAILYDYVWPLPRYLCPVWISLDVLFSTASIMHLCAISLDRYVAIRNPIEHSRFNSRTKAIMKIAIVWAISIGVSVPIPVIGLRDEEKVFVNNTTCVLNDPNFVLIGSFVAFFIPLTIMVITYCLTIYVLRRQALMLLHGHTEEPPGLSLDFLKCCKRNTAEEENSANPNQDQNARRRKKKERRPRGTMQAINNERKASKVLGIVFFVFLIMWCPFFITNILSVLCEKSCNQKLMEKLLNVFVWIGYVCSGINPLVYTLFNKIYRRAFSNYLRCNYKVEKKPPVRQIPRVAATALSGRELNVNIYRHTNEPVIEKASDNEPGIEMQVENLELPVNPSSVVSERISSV

[6] = biological target: 5-hydroxytryptamine receptor 1B (Homo sapiens, UniProt P28222); test: Displacement of [3H]GR127543 from human 5HT1B receptor expressed in HEK cell membranes after 1.5 hrs by liquid scintillation counting method; in short: as §1
Sequence of 5-hydroxytryptamine receptor 1B (P28222 whole entry): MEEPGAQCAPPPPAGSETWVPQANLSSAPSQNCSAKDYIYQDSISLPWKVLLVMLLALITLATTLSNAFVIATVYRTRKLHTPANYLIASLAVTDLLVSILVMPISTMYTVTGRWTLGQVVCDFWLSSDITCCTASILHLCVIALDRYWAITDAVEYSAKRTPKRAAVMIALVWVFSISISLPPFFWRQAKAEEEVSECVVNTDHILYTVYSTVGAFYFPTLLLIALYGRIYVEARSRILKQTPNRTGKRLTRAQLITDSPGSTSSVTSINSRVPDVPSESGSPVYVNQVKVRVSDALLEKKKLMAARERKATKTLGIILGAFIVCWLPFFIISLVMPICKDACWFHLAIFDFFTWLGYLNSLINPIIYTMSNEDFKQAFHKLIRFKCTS

[7] = biological target: T4, 5-hydroxytryptamine receptor 3A (Homo sapiens, UniProt P46098); test: Displacement of [3H]LY278584 from human 5HT3 receptor expressed in HEKT cell membranes after 1.5 hrs by liquid scintillation counting method
T4 sequence (P46098 whole entry): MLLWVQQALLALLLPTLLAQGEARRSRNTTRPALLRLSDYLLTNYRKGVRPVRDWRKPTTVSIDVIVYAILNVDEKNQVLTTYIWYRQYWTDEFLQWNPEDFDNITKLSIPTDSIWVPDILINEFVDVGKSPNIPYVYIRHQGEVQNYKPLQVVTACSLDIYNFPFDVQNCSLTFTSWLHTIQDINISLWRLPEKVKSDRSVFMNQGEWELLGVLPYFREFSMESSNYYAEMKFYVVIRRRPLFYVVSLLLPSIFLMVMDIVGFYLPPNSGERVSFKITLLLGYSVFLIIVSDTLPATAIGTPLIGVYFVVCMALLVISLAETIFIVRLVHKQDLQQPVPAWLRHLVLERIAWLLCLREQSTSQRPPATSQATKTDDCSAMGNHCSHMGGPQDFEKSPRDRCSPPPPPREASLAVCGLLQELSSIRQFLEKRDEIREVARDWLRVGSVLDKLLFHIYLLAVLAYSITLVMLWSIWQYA

Homo sapiens = species: Homo sapiens; test: Selectivity ratio of Ki for human 5HT1B receptor to Ki for human 5HT2B receptor
In short: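 Ki values from radioligand displacement run in triplicate, using [3H]GR127543 for 5-HT1B and [3H]LSD for 5-HT2B. The ratio compares the 5-HT1B Ki to the 5-HT2B Ki.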

HepG2 = test: Cytotoxicity against human HepG2 cells by MTT assay; assay type: cell-based
[8] = biological target: T2, 5-hydroxytryptamine receptor 2B; test: (§2) Antagonist activity at recombinant human 5-HT2B receptor expressed in CHOK1 cells assessed as inhibition of serotonin-induced calcium flux preincubated for 60 mins at 37 degC followed by incubation at room temperature for 15 mins and subsequent addition of serotonin and measured for 100 secs in presence of human serum albumin by fluorescence assay; assay type: functional, cell-based
In short: (§3)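 IC50 was measured in the CHO-K1/5-HT2B calcium-flux assay twice, once in buffer alone and once with 4% HSA added. The ratio compares the IC50 with HSA to the IC50 without it. Run in triplicate.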

[9] = Metabolic stability in human plasma assessed as compound remaining measured after 120 mins; assay type: ADME, cell-free; details: read-out: Stability
[10] = biological target: T2, 5-hydroxytryptamine receptor 2B; test: as §2, with “secs” for “secs in presence of human serum albumin”; assay type: functional, cell-based
In short: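 5-HT2B antagonist IC50 came from a dose-response curve in a calcium-flux assay in the CHO-K1/5-HT2B cell line. Run in triplicate.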

[11] = Half life of compound in fasted state simulated intestinal fluid at pH 6.5; assay type: ADME
[12] = biological target: T2, 5-hydroxytryptamine receptor 2B; test: as §2, with “flux at 1 to 10 uM” for “flux”, “secs” for “secs in presence of human serum albumin”, “assay relative to control” for “assay”; assay type: functional, cell-based
In short: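 Calcium-flux functional assay in CHO-K1 cells stably expressing 5-HT2B. Compounds were screened at 10 μM and 1 μM, and the value is % inhibition of 5-HT2B activity. Run in triplicate.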

[13] = Half life in rat liver microsomes; assay type: ADME, microsome
[14] = Apparent permeability across basolateral side to apical side in human Caco2 cells; assay type: ADME, cell-based; details: Caco-2
[15] = Apparent permeability across apical side to basolateral side in human Caco2 cells; assay type: ADME, cell-based; details: Caco-2
[16] = Half life of compound in fasted state simulated gastric fluid at pH 1.6; assay type: ADME
[17] = biological target: T2, 5-hydroxytryptamine receptor 2B; test: Ratio of IC50 for antagonist activity at recombinant human 5-HT2B receptor in presence of human serum albumin to IC50 for antagonist activity at recombinant human 5-HT2B receptor in absence of human serum albumin; in short: as §3

Row | SMILES | Ki [1] | Ki [2] | Ki [3] | Ki [4] | Ki [5] | Ki [6] | Ki [7] | Ratio IC50 [17] | other results
1 | O=C(NCc1ccccc1)C1CCN(C(=O)c2ccc(-c3ccccc3)cc2)CC1 | 9390 nM | > 10000 nM | 6790 nM | 569 nM | 986 nM | 8590 nM | > 10000 nM | – | Ratio Ki (Homo sapiens): 15
2 | O=C(NCCc1c[nH]c2ccccc12)C1CCN(C(=O)c2ccc(-c3ccccc3)cc2)CC1 | 603 nM | > 10000 nM | 2460 nM | 4.5 nM | 473 nM | 3410 nM | > 10000 nM | – | IC50 (HepG2): > 50000 nM; IC50 [8]: 18.7 nM; remaining at 2 h [9]: 97.4%; IC50 [10]: 14.1 nM; half-life [11]: > 8.33 h; inhibition [12]: > 95%; half-life [13]: 2.98 h; Papp B→A [14]: 32.8 ×10⁻⁶ cm/s; Papp A→B [15]: 16.3 ×10⁻⁶ cm/s; half-life [16]: 4.32 h
3 | O=C(c1ccc(-c2ccccc2)cc1)N1CCC(c2nc3ccccc3[nH]2)CC1 | – | – | – | – | – | – | – | 500 | –
4 | Cc1cc2c(cc1Cl)N(C(=O)Nc1ccnc3ccccc13)CC2 | – | – | – | – | – | – | – | 50 | –

Further lines, with some results ahead:

Row | Ki [1] | Ki [2] | Ki [3] | Ki [4] | Ki [5] | Ki [6] | Ki [7] | Ratio IC50 [17] | SMILES | other results
5 | 5400 nM | > 10000 nM | 5690 nM | 79.3 nM | 749 nM | 7600 nM | > 10000 nM | – | O=C(NCCc1c[nH]c2ccccc12)C1CCN(C(=O)c2ccccc2)CC1 | –
6 | – | – | – | – | 1.9 nM | – | – | – | Cc1nc2sccn2c(=O)c1CCN1CCC(=C(c2ccc(F)cc2)c2ccc(F)cc2)CC1 [RITANSERIN] | –
7 | – | – | – | – | – | – | – | 27 | CC(C)c1cc(-c2ccc(F)c3ccccc23)nc(N)n1 | –
